Measured values from PMC9200134 (Chemical Science, 2022).

Legend:
[1] = system: wild type zebrafish embryos; details: intravenous or retro-orbital injection, embryo type not stated; cited from earlier work
[2] = at 3.3 μM; cited from earlier work
[3] = system: lung (A549) cancer cell line; experiment: SRB cytotoxicity assay in 2D monolayers, dark vs green light; assay type: cell-based, human; details: read-out: EC50 (cell growth inhibition); A549 2D, dark (0 J cm^−2)
Procedure, shortened: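 Cells were given test compound for 24 h. They were then irradiated (520 nm, 15 min, 21 mW cm−2, 19 J cm−2) or kept dark, and incubated a further 48 h. Cells were fixed in 10% TCA for 48 h at 4 °C and stained with 0.6% SRB. Absorbance was averaged over triplicate wells and viability taken relative to untreated wells. There were three biological replicates from different passages.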

[4] = reference value, aerated CD3OD; cited from earlier work

## Cc1ccnc(-c2cc(C)ccn2)c1.Cc1ccnc(-c2cc(C)ccn2)c1.[Cl-].[Cl-].[Ru+2].c1csc(-c2ccc(-c3ccc(-c4nc5c6cccnc6c6ncccc6c5[nH]4)s3)s2)c1 [TLD-1433]
[1]
  MTD in zebrafish embryo: 4.6 mM

## N.N.[Cl][Pt][Cl] [Cisplatin]
[2]
  Platinum content in the nucleus: 0.6 ng Pt/10^6 cells
[3]
  EC50: 3000 nM

## [Ru+2].c1ccc(-c2ccccn2)nc1.c1ccc(-c2ccccn2)nc1.c1ccc(-c2ccccn2)nc1 [[Ru(bpy)3]^2+]
[4]
  1O2 generation quantum yield Φ^refΔ: 0.73
